Measured values taken from ChEMBL document CHEMBL3758131, “Towards new 5-HT7 antagonists among arylsulfonamide derivatives of (aryloxy)ethyl-alkyl amines: Multiobjective based design, synthesis, and antidepressant and anxiolytic properties” (Eur J Med Chem, 2016).

Experiments:
Mus musculus [1] = assay: Antidepressant activity in C57BL/6J mouse assessed as number of events at 10 mg/kg, ip measured over 6 mins by tail suspension test (reference value: 1325.1 +/- 77.8 to 1773.4 +/- 109.9); type: functional
Mus musculus [2] = assay: Antidepressant activity in C57BL/6J mouse assessed as immobility time at […], ip measured over 6 mins by tail suspension test (reference value: 160.7 +/- 12 to 170.6 +/- 9 sec); type: functional
Mus musculus [3] = assay: Toxicity in ip dosed albino Swiss mouse assessed as effect on spontaneous locomotory activity at MED measured over 2 to 6 mins; type: organism-based; details: in vivo
Outline: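 Male Albino Swiss mice (22–28 g) received drug i.p. 60 min before testing, in 1% aqueous Tween 80 or distilled water. Each mouse was habituated alone in a plastic cage for 30 min, then ambulation was counted from 2 to 6 min. Groups of 6–10 animals, each used once.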

Mus musculus [4] = assay: Anxiolytic activity in ip dosed albino Swiss mouse assessed as increase in number of shocks accepted measured over 1 min, 15 secs by four plates test; type: functional; details: read-out: MED
Outline: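 Male Albino Swiss mice, ip injection 60 min before test. Four-plate cage; after 15 s of habituation, each plate-to-plate crossing during a 1-min session is punished with a 0.8 mA, 0.5 s foot shock, followed by a 3-s shock-free interval. Number of shocks accepted is counted.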

Mus musculus [5] = assay: Antidepressant activity in C57BL/6J mouse assessed as immobility time at […] mg/kg, ip measured over 6 mins by tail suspension test (reference value: 160.7 +/- 12 to 170.6 +/- 9 sec); type: functional
Mus musculus [6] = assay: Antidepressant activity in C57BL/6J mouse assessed as immobility time at 10 mg/kg, ip measured over 6 mins by tail suspension test (reference value: 160.7 +/- 12 to 170.6 +/- 9 sec); type: functional
Mus musculus [7] = assay: Antidepressant activity in C57BL/6J mouse assessed as average force at […], ip measured over 6 mins by tail suspension test (reference value: 0.281 +/- 0.018 to 0.359 +/- 0.027 N); type: functional
Mus musculus [8] = assay: Antidepressant activity in C57BL/6J mouse assessed as average force at 10 mg/kg, ip measured over 6 mins by tail suspension test (reference value: 0.281 +/- 0.018 to 0.359 +/- 0.027 N); type: functional
Mus musculus [9] = assay: Antidepressant activity in albino Swiss mouse assessed as decrease in immobility time at 10 mg/kg, ip by forced swim test; type: functional
Mus musculus [10] = assay: Antidepressant activity in ip dosed C57BL/6J mouse assessed as reduction in immobility time of mouse by tail suspension test; type: functional; details: read-out: MED
Mus musculus [11] = assay: Antidepressant activity in C57BL/6J mouse assessed as average force at 5 mg/kg, ip measured over 6 mins by tail suspension test (reference value: 0.281 +/- 0.018 to 0.359 +/- 0.027 N); type: functional
Mus musculus [12] = assay: Antidepressant activity in C57BL/6J mouse assessed as number of events at […], ip measured over 6 mins by tail suspension test (reference value: 1325.1 +/- 77.8 to 1773.4 +/- 109.9); type: functional
Mus musculus [13] = assay: Toxicity in ip dosed C57BL/6J mouse assessed as effect on spontaneous locomotory activity at MED measured over 6 mins; type: organism-based; details: in vivo, 0.1 h
Outline: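 Mice habituated 30 min in individual cages, then ambulation counted over a period matching each behavioural test: 6 min for the tail suspension test and 1 min 15 s for the four-plate test. Compounds given ip at the active doses.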

Mus musculus [14] = assay: Toxicity in ip dosed C57BL/6J mouse assessed as effect on spontaneous locomotory activity at MED measured over 1 min 15 secs; type: organism-based; details: in vivo
Mus musculus [15] = assay: Antidepressant activity in C57BL/6J mouse assessed as number of events at 5 mg/kg, ip measured over 6 mins by tail suspension test (reference value: 1325.1 +/- 77.8 to 1773.4 +/- 109.9); type: functional
Rattus norvegicus = assay: Antidepressant activity in ip dosed Wistar rat assessed as reduction in immobility time of rat by forced swim test; type: functional; details: read-out: MED
Outline: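 Male Wistar rats (220-250 g), ip injection 30 min before test. Day 1: 15-min pre-swim in a cylinder with 15 cm of water at 25 °C, then drying under a lamp. Next day: total immobility recorded over the whole 5-min test, with fresh water for each rat.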

Mus musculus [16] = assay: Antidepressant activity in C57BL/6J mouse assessed as number of events at […] mg/kg, ip measured over 6 mins by tail suspension test (reference value: 1325.1 +/- 77.8 to 1773.4 +/- 109.9); type: functional
Mus musculus [17] = assay: Antidepressant activity in C57BL/6J mouse assessed as average force at […] mg/kg, ip measured over 6 mins by tail suspension test (reference value: 0.281 +/- 0.018 to 0.359 +/- 0.027 N); type: functional
Mus musculus [18] = assay: Antidepressant activity in C57BL/6J mouse assessed as immobility time at 5 mg/kg, ip measured over 6 mins by tail suspension test (reference value: 160.7 +/- 12 to 170.6 +/- 9 sec); type: functional

SMILES: CC1CCN(CC[C@H]2CCCN2S(=O)(=O)c2cccc(O)c2)CC1
- Activity (Mus musculus [1]): 1600.1
- Time (Mus musculus [2]): 151 s
- Activity (Mus musculus [3]): Non-toxic
- minimal effective dose (Mus musculus [4]): 1 mg/kg
- Time (Mus musculus [5]): 139.5 s
- Time (Mus musculus [6]): 186.1 s
- Activity (Mus musculus [7]): 0.449 N
- Activity (Mus musculus [8]): 0.311 N
- inhibition in vivo at 10 mg/kg (Mus musculus [9]): 31%
- minimal effective dose (Mus musculus [10]): 2.5 mg/kg
- Activity (Mus musculus [11]): 0.363 N
- Activity (Mus musculus [12]): 1467.1
- Activity (Mus musculus [13]): Non-toxic
- Activity (Mus musculus [14]): Non-toxic
- Activity (Mus musculus [15]): 1604.7
- minimal effective dose (Rattus norvegicus): 1.25 mg/kg
- Activity (Mus musculus [16]): 1764.8
- Activity (Mus musculus [17]): 0.396 N
- Time (Mus musculus [18]): 170.6 s
